Tests used:
Assay type in all cases: biochemical
α-glucosidase = α-glucosidase (Saccharomyces cerevisiae, UniProt P07265); assay: In vitro inhibitory activity against α-glucosidase
DPP-IV [1] = target: T1, DPP-IV (Homo sapiens, UniProt P27487); assay: In vitro inhibitory activity against DPP-IV
DPP-IV [2] = target: T1, DPP-IV; assay: Inhibitory kinetics study
Summary of the method: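 Test compound was tested separately at 0.25 and 0.5 mg/mL, each against Gly-Pro-AMC at various concentrations (0–60 μM). Inhibition pattern was assigned from Lineweaver-Burk plots. Ki was obtained from a double-reciprocal plot of initial […] against substrate. Values are mean ± SD, n = 6.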

human α-amylase (HPA) = target: T2, human α-amylase (HPA) (Homo sapiens, UniProt P04746); assay: In vitro inhibitory activity against α-amylase; details: α-amylase IC50 (μM)±SD, starch substrate; mean ± SD, n = 6
T2 sequence (P04746 16-511): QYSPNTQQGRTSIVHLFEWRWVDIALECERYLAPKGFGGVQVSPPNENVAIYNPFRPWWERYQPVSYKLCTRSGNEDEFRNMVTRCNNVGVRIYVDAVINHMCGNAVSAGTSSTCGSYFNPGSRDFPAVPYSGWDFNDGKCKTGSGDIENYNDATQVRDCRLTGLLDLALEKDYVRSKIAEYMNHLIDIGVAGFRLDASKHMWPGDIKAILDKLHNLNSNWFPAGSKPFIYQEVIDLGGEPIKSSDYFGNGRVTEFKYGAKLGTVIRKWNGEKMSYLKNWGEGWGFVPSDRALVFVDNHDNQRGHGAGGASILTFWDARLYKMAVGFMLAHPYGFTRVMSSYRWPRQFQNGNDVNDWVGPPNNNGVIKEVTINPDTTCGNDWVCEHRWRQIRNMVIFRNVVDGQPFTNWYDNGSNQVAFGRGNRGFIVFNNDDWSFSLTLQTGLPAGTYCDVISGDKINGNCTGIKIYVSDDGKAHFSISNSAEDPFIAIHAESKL

T1 sequence (P27487 whole entry): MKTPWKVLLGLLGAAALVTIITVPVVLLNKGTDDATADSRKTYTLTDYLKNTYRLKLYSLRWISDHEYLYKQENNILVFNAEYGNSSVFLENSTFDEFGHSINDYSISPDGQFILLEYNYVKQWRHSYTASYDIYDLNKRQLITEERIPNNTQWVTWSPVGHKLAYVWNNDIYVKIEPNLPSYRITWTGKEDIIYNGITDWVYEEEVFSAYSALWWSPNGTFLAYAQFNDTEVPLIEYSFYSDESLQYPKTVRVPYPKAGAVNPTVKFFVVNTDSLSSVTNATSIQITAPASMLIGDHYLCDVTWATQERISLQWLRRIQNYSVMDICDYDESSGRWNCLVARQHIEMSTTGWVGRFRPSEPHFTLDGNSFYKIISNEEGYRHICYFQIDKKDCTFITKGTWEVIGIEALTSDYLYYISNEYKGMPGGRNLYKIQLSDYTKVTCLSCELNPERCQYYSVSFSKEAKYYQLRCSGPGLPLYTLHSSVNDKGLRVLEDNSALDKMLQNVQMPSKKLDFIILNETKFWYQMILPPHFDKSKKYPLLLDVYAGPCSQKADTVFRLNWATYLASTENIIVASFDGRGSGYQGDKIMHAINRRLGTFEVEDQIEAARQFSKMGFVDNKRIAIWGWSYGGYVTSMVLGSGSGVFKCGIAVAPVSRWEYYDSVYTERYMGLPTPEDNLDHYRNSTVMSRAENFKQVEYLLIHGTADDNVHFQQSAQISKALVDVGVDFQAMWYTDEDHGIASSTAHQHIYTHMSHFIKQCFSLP
Chain of α-glucosidase (P07265 whole entry): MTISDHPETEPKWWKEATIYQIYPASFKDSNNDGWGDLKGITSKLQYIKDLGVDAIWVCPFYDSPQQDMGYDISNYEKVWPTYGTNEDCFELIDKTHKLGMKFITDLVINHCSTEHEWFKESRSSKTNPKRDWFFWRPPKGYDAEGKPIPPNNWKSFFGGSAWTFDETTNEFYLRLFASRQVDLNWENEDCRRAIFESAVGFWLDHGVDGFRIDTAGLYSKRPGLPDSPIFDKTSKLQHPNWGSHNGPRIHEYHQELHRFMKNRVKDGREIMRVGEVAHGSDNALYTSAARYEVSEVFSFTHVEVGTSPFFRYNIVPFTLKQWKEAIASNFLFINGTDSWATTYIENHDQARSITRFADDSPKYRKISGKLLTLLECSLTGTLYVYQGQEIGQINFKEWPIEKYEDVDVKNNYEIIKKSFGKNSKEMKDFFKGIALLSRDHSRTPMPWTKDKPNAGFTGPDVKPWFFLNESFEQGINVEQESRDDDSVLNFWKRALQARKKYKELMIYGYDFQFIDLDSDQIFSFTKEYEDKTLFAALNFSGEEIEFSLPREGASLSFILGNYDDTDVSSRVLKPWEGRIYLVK

IC50 (α-glucosidase) [µM]	IC50 (DPP-IV [1]) [µM]	Ki (DPP-IV [2]) [µM]	IC50 (human α-amylase (HPA)) [µM]	SMILES
47.9 ± 5.21	5.638 ± 0.0016	15	–	Oc1ccc(/C=C/c2cc(O)cc(O)c2)cc1 [Resveratrol]
45.9 ± 3.78	6.691 ± 0.004	12.3	31.3 ± 0.556	O=C1c2c(O)cc(O)cc2OC(c2ccc(O)c(O)c2)C1O (stereo not shown) [Taxifolin]

Source: paper PMC9099060 (Dose-Response, 2022)
